Experimental data published in ChEMBL document CHEMBL4304792, “Cinnamonitrile Adjuvants Restore Susceptibility to β-Lactams against Methicillin-Resistant Staphylococcus aureus” (ACS Med Chem Lett, 2019).
≈ marks a conversion by molar mass, not a printed value. Calls of active or inactive are those of the source. The rule behind the calls is not given here.

How the values were obtained:
Staphylococcus aureus [1] = assay: Antibacterial activity against Staphylococcus aureus MRSA252 measured after 16 to 20 hrs in presence of 2% NaCl by microdilution broth method; type: functional
HeLa = assay: Cytotoxicity against human HeLa cells by XTT assay; type: cell-based
Outline: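 HeLa human cervical cancer cells were exposed to the compounds. Viability was read by XTT colorimetric assay, and IC50 was reported in μM and mg·L–1.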

Staphylococcus aureus [2] = assay: Potentiation of oxacillin induced antibacterial activity against Staphylococcus aureus Mu50 NRS1 assessed as oxacillin MIC at 20 uM measured after 16 to 20 hrs in presence of 2% NaCl by microdilution broth method (reference value: 256 mg/L); type: functional
Staphylococcus aureus [3] = assay: Potentiation of oxacillin induced antibacterial activity against Staphylococcus aureus Mu50 NRS1 assessed as oxacillin MIC at 16 uM measured after 16 to 20 hrs in presence of 2% NaCl by microdilution broth method (reference value: 256 mg/L); type: functional
Staphylococcus aureus [4] = assay: Potentiation of oxacillin induced antibacterial activity against Staphylococcus aureus Mu50 NRS1 assessed as oxacillin MIC at 8 uM measured after 16 to 20 hrs in presence of 2% NaCl by microdilution broth method (reference value: 256 mg/L); type: functional
Staphylococcus aureus [5] = assay: Potentiation of oxacillin induced antibacterial activity against Staphylococcus aureus NRS70 assessed as oxacillin MIC at 16 uM measured after 16 to 20 hrs in presence of 2% NaCl by microdilution broth method (reference value: 64 mg/L); type: functional
Staphylococcus aureus [6] = assay: Potentiation of oxacillin induced antibacterial activity against Staphylococcus aureus NRS70 assessed as oxacillin MIC at 8 uM measured after 16 to 20 hrs in presence of 2% NaCl by microdilution broth method (reference value: 64 mg/L); type: functional
Staphylococcus aureus [7] = assay: Potentiation of oxacillin induced antibacterial activity against Staphylococcus aureus NRS119 assessed as oxacillin MIC at 16 uM measured after 16 to 20 hrs in presence of 2% NaCl by microdilution broth method (reference value: 256 mg/L); type: functional
Staphylococcus aureus [8] = assay: Potentiation of oxacillin induced antibacterial activity against Staphylococcus aureus NRS119 assessed as oxacillin MIC at 8 uM measured after 16 to 20 hrs in presence of 2% NaCl by microdilution broth method (reference value: 256 mg/L); type: functional
Staphylococcus aureus [9] = assay: Potentiation of oxacillin induced antibacterial activity against Staphylococcus aureus MW2 NRS123 assessed as oxacillin MIC at 16 uM measured after 16 to 20 hrs in presence of 2% NaCl by microdilution broth method (reference value: 16 mg/L); type: functional
Staphylococcus aureus [10] = assay: Potentiation of oxacillin induced antibacterial activity against Staphylococcus aureus MW2 NRS123 assessed as oxacillin MIC at 8 uM measured after 16 to 20 hrs in presence of 2% NaCl by microdilution broth method (reference value: 16 mg/L); type: functional
Staphylococcus aureus [11] = assay: Potentiation of oxacillin induced antibacterial activity against Staphylococcus aureus USA100-NRS382 assessed as oxacillin MIC at 16 uM measured after 16 to 20 hrs in presence of 2% NaCl by microdilution broth method (reference value: 64 mg/L); type: functional
Staphylococcus aureus [12] = assay: Potentiation of oxacillin induced antibacterial activity against Staphylococcus aureus USA100-NRS382 assessed as oxacillin MIC at 8 uM measured after 16 to 20 hrs in presence of 2% NaCl by microdilution broth method (reference value: 64 mg/L); type: functional
Staphylococcus aureus [13] = assay: Potentiation of oxacillin induced antibacterial activity against Staphylococcus aureus USA200-NRS383 assessed as oxacillin MIC at 16 uM measured after 16 to 20 hrs in presence of 2% NaCl by microdilution broth method (reference value: 128 mg/L); type: functional
Staphylococcus aureus [14] = assay: Potentiation of oxacillin induced antibacterial activity against Staphylococcus aureus USA200-NRS383 assessed as oxacillin MIC at 8 uM measured after 16 to 20 hrs in presence of 2% NaCl by microdilution broth method (reference value: 128 mg/L); type: functional
Staphylococcus aureus [15] = assay: Potentiation of oxacillin induced antibacterial activity against Staphylococcus aureus NRS384 assessed as oxacillin MIC at 20 uM measured after 16 to 20 hrs in presence of 2% NaCl by microdilution broth method (reference value: 32 mg/L); type: functional
Staphylococcus aureus [16] = assay: Potentiation of oxacillin induced antibacterial activity against Staphylococcus aureus NRS384 assessed as oxacillin MIC at 16 uM measured after 16 to 20 hrs in presence of 2% NaCl by microdilution broth method (reference value: 32 mg/L); type: functional
Staphylococcus aureus [17] = assay: Potentiation of oxacillin induced antibacterial activity against Staphylococcus aureus MRSA252 assessed as oxacillin MIC at 8 uM measured after 16 to 20 hrs in presence of 2% NaCl by microdilution broth method (reference value: 256 mg/L); type: functional
Staphylococcus aureus [18] = assay: Antibacterial activity against Staphylococcus aureus NRS119 measured after 16 to 20 hrs in presence of 2% NaCl by microdilution broth method; type: functional
Staphylococcus aureus [19] = assay: Antibacterial activity against Staphylococcus aureus MW2 NRS123 measured after 16 to 20 hrs in presence of 2% NaCl by microdilution broth method; type: functional
Staphylococcus aureus [20] = assay: Antibacterial activity against Staphylococcus aureus USA100-NRS382 measured after 16 to 20 hrs in presence of 2% NaCl by microdilution broth method; type: functional
Staphylococcus aureus [21] = assay: Antibacterial activity against Staphylococcus aureus USA200-NRS383 measured after 16 to 20 hrs in presence of 2% NaCl by microdilution broth method; type: functional
Staphylococcus aureus [22] = assay: Potentiation of oxacillin induced antibacterial activity against methicillin susceptible Staphylococcus aureus ATCC29213 assessed as reduction in oxacillin MIC at 20 uM measured after 16 to 20 hrs in presence of 2% NaCl by microdilution broth method; type: functional
Outline: (§1)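 Oxacillin MIC was measured against methicillin-susceptible strains with the adjuvant fixed at 20 μM. Potentiation was expressed as fold reduction of the oxacillin MIC relative to oxacillin alone.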

Staphylococcus aureus [23] = assay: Potentiation of oxacillin induced antibacterial activity against methicillin susceptible Staphylococcus aureus NRS11 assessed as reduction in oxacillin MIC at 20 uM measured after 16 to 20 hrs in presence of 2% NaCl by microdilution broth method; type: functional; outline: as §1
Staphylococcus aureus [24] = assay: Potentiation of oxacillin induced antibacterial activity against methicillin susceptible Staphylococcus aureus NRS72 assessed as reduction in oxacillin MIC at 20 uM measured after 16 to 20 hrs in presence of 2% NaCl by microdilution broth method; type: functional; outline: as §1
Staphylococcus aureus [25] = assay: Potentiation of oxacillin induced antibacterial activity against methicillin susceptible Staphylococcus aureus NRS77 assessed as reduction in oxacillin MIC at 20 uM measured after 16 to 20 hrs in presence of 2% NaCl by microdilution broth method; type: functional; outline: as §1
Staphylococcus aureus [26] = assay: Potentiation of oxacillin induced antibacterial activity against Staphylococcus aureus NRS70 assessed as oxacillin MIC at 20 uM measured after 16 to 20 hrs in presence of 2% NaCl by microdilution broth method (reference value: 64 mg/L); type: functional
Staphylococcus aureus [27] = assay: Antibacterial activity against Staphylococcus aureus NRS70 measured after 16 to 20 hrs in absence of 2% NaCl by microdilution broth method

SMILES | MIC (Staphylococcus aureus [1]) [µg/mL] | MIC (Staphylococcus aureus [2]) [µg/mL] | MIC (Staphylococcus aureus [3]) [µg/mL] | MIC (Staphylococcus aureus [4]) [µg/mL] | MIC (Staphylococcus aureus [5]) [µg/mL] | MIC (Staphylococcus aureus [6]) [µg/mL] | MIC (Staphylococcus aureus [7]) [µg/mL] | MIC (Staphylococcus aureus [8]) [µg/mL] | MIC (Staphylococcus aureus [9]) [µg/mL] | MIC (Staphylococcus aureus [10]) [µg/mL] | MIC (Staphylococcus aureus [11]) [µg/mL] | MIC (Staphylococcus aureus [12]) [µg/mL] | MIC (Staphylococcus aureus [14]) [µg/mL] | MIC (Staphylococcus aureus [15]) [µg/mL] | MIC (Staphylococcus aureus [16]) [µg/mL] | MIC (Staphylococcus aureus [17]) [µg/mL] | MIC (Staphylococcus aureus [18]) [µg/mL] | MIC (Staphylococcus aureus [19]) [µg/mL] | MIC (Staphylococcus aureus [20]) [µg/mL] | IC50 (HeLa) [µM] | also measured
CS(=O)(=O)/C(C#N)=C/c1cc(Cc2ccc(Cl)c(Cl)c2)ccc1F | 32 | 1 | 4 | 8 | 0.5 | 8 | 1 | 0.5 | 0.5 | 4 | 1 | 1 | ≥ 128 | 0.06 | 0.25 | 256 | 16 | ≥ 64 | ≥ 64 | 125 | MIC (Staphylococcus aureus [13]): ≥ 128 µg/mL; MIC (Staphylococcus aureus [21]): ≥ 64 µg/mL; fold change (FC) (Staphylococcus aureus [22]): 2 - 10; fold change (FC) (Staphylococcus aureus [23]): 2 - 10; fold change (FC) (Staphylococcus aureus [24]): 2 - 10; fold change (FC) (Staphylococcus aureus [25]): 2 - 10; MIC (Staphylococcus aureus [26]): ≤ 0.03 µg/mL; MIC (Staphylococcus aureus [27]): 8 µg/mL (≈ 20.8 µM)
N#C/C(=C\c1cc(Cc2ccc(Cl)c(Cl)c2)ccc1F)S(=O)(=O)c1ccccn1 | 16 | ≤ 0.03 | 0.03 | 128 | 0.03 | 4 | 0.5 | 16 | 0.12 | 0.5 | 0.25 | 0.5 | ≥ 128 | 0.06 | 0.12 | 256 | 16 | 16 | 16 | 87 | MIC (Staphylococcus aureus [13]): ≥ 128 µg/mL; MIC (Staphylococcus aureus [21]): 16 µg/mL; fold change (FC) (Staphylococcus aureus [22]): 2 - 10; fold change (FC) (Staphylococcus aureus [23]): 2 - 10; fold change (FC) (Staphylococcus aureus [24]): 2 - 10; fold change (FC) (Staphylococcus aureus [25]): 2 - 10; MIC (Staphylococcus aureus [26]): ≤ 0.03 µg/mL; MIC (Staphylococcus aureus [27]): 16 µg/mL (≈ 35.8 µM)
CS(=O)(=O)/C(C#N)=C/c1cc(Cc2ccc(Cl)c(Cl)c2)ccc1OC(F)(F)F | 8 | ≤ 0.03 | 0.12 | 8 | ≤ 0.03 | 0.25 | 0.03 | 0.06 | 0.12 | 0.5 | 0.06 | 0.5 | ≥ 128 | ≤ 0.03 | 0.03 | 2 | 8 | ≥ 64 | ≥ 64 | 73 | MIC (Staphylococcus aureus [21]): 32 µg/mL; fold change (FC) (Staphylococcus aureus [22]): 2 - 10; fold change (FC) (Staphylococcus aureus [23]): 2 - 10; fold change (FC) (Staphylococcus aureus [24]): 2 - 10; fold change (FC) (Staphylococcus aureus [25]): 2 - 10; MIC (Staphylococcus aureus [26]): Active; MIC (Staphylococcus aureus [26]; record 2): ≤ 0.03 µg/mL; MIC (Staphylococcus aureus [27]): 8 µg/mL (≈ 17.8 µM)

Continued, in another order:

MIC (Staphylococcus aureus [1]) [µg/mL] | MIC (Staphylococcus aureus [2]) [µg/mL] | MIC (Staphylococcus aureus [3]) [µg/mL] | MIC (Staphylococcus aureus [4]) [µg/mL] | MIC (Staphylococcus aureus [5]) [µg/mL] | MIC (Staphylococcus aureus [6]) [µg/mL] | MIC (Staphylococcus aureus [7]) [µg/mL] | MIC (Staphylococcus aureus [8]) [µg/mL] | MIC (Staphylococcus aureus [9]) [µg/mL] | MIC (Staphylococcus aureus [10]) [µg/mL] | MIC (Staphylococcus aureus [11]) [µg/mL] | MIC (Staphylococcus aureus [12]) [µg/mL] | MIC (Staphylococcus aureus [14]) [µg/mL] | MIC (Staphylococcus aureus [15]) [µg/mL] | MIC (Staphylococcus aureus [16]) [µg/mL] | MIC (Staphylococcus aureus [17]) [µg/mL] | MIC (Staphylococcus aureus [18]) [µg/mL] | MIC (Staphylococcus aureus [19]) [µg/mL] | MIC (Staphylococcus aureus [20]) [µg/mL] | SMILES | IC50 (HeLa) [µM] | also measured
16 | 2 | 16 | 128 | 2 | 16 | 0.5 | 32 | 0.5 | 1 | 2 | 4 | ≥ 128 | 4 | 8 | 256 | 16 | 16 | 32 | CS(=O)(=O)/C(C#N)=C/c1cc(-c2ccc(Cl)c(Cl)c2)ccc1F | 130 | MIC (Staphylococcus aureus [13]): ≥ 128 µg/mL; MIC (Staphylococcus aureus [21]): 16 µg/mL; fold change (FC) (Staphylococcus aureus [22]): 2 - 10; fold change (FC) (Staphylococcus aureus [23]): 2 - 10; fold change (FC) (Staphylococcus aureus [24]): 2 - 10; fold change (FC) (Staphylococcus aureus [25]): 2 - 10; MIC (Staphylococcus aureus [26]): 0.12 µg/mL; MIC (Staphylococcus aureus [27]): 16 µg/mL (≈ 43.2 µM)
16 | ≤ 0.03 | 4 | 16 | 0.5 | 64 | 1 | 4 | 0.5 | ≥ 16 | 1 | 1 | ≥ 128 | ≤ 0.03 | 0.5 | 256 | 16 | 16 | 16 | CS(=O)(=O)/C(C#N)=C/c1c(F)ccc(Cc2ccc(Cl)c(Cl)c2)c1F | 92 | MIC (Staphylococcus aureus [13]): ≥ 128 µg/mL; MIC (Staphylococcus aureus [21]): 16 µg/mL; fold change (FC) (Staphylococcus aureus [22]): 2 - 10; fold change (FC) (Staphylococcus aureus [23]): 2 - 10; fold change (FC) (Staphylococcus aureus [24]): 2 - 10; fold change (FC) (Staphylococcus aureus [25]): 2 - 10; MIC (Staphylococcus aureus [26]): Active; MIC (Staphylococcus aureus [26]; record 2): ≤ 0.03 µg/mL; MIC (Staphylococcus aureus [27]): 8 µg/mL (≈ 19.9 µM)
